Non-standard residues stand in square brackets, D forms with d. Residues, ends and D or L forms follow the SMILES beside them. Dmt = Cc1cc(O)cc(C)c1C[C@H](N)C(=O)O; Tic = O=C(O)[C@@H]1Cc2ccccc2CN1
Target: Delta-type opioid receptor (Mus musculus, UniProt P32300)
Assay: Antagonist activity against delta opioid receptor in mouse vas deferens assessed as effect on deltorphin 2-induced contraction
Type: functional, tissue-based
Conditions: read-out: pA2 (converted)
How it was run: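 pA2 was measured against the δ agonist deltorphin II in mouse vas deferens and determined by the Kosterlitz and Watt method.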

Chain of Delta-type opioid receptor (P32300 whole entry): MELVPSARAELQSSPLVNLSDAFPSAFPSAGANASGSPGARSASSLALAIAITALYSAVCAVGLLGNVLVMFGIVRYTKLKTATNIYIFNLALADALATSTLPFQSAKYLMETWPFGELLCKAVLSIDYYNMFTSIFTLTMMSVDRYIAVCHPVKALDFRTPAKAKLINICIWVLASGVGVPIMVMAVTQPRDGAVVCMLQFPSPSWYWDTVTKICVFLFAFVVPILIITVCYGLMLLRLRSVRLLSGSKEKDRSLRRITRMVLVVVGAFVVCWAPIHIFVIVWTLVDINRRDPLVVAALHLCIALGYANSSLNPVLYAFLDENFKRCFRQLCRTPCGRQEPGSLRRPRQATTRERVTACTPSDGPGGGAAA

**Q.** `Cc1cc(O)cc(C)c1C[C@H](N)C(=O)N1Cc2ccccc2C[C@H]1C(=O)N[C@@H](Cc1ccccc1)C(=O)N[C@@H](Cc1ccccc1)C(=O)O` (H-[Dmt][Tic]FF-OH) was tested. Which Kb did it give?
**A.** The Kb was 200 pM.
